PostGolgi yeast: growth inhibition of a yeast mutant, post-Golgi transport screen. post-Golgi transport phenotypic cell assay. inhibition, % at 10 µM. 98,000 compounds, 0.9% hits. AID 739;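 further: yeast cells grown in 1536-well plates; yeast grown about 18 h at 30C before absorbance read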
Candida biofilm: kills Candida albicans biofilms | inhibition, % at 6 µM | AID 834 | C. albicans biofilm + clotrimazole, Alamar Blue | 85,000 compounds, 0.14% hits;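 active means inhibition above 20%; inactive means inhibition below 20%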;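 further: preformed 24 hr biofilms exposed to compound for 48 hr; 0% = biofilm without compound and 100% = blank killed by clotrimazole plus chlorhexidine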
E coli WT exp: E. coli BW25113 growth inhibition, expanded screen | OD600 absorbance | AID 710 | growth inhibition, % at 100 µM | 98,000 compounds, 0.15% hits;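 active means growth inhibition above about 50% at one test dose, limit read from the data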;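 further: growth measured after 20 h incubation at 37 °C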
Pyk2 oligo antag: antagonists of human Pyk2 oligomerization; Q14289; Q293 cells, Pyk2 FERM NanoBiT luminescence; active compounds read low; z-score (the deposit names both 25 µM and 10 µM); 99,000 compounds, 0.83% hits; AID 1347419;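 active means Z-score of -3 or lower, scaled per plate to the spread of control and sample wells; inactive means z-score above -3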;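 further: negative z-score means lost luminescence so less FERM oligomerization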
Target sequence (Q14289 whole entry, looked up): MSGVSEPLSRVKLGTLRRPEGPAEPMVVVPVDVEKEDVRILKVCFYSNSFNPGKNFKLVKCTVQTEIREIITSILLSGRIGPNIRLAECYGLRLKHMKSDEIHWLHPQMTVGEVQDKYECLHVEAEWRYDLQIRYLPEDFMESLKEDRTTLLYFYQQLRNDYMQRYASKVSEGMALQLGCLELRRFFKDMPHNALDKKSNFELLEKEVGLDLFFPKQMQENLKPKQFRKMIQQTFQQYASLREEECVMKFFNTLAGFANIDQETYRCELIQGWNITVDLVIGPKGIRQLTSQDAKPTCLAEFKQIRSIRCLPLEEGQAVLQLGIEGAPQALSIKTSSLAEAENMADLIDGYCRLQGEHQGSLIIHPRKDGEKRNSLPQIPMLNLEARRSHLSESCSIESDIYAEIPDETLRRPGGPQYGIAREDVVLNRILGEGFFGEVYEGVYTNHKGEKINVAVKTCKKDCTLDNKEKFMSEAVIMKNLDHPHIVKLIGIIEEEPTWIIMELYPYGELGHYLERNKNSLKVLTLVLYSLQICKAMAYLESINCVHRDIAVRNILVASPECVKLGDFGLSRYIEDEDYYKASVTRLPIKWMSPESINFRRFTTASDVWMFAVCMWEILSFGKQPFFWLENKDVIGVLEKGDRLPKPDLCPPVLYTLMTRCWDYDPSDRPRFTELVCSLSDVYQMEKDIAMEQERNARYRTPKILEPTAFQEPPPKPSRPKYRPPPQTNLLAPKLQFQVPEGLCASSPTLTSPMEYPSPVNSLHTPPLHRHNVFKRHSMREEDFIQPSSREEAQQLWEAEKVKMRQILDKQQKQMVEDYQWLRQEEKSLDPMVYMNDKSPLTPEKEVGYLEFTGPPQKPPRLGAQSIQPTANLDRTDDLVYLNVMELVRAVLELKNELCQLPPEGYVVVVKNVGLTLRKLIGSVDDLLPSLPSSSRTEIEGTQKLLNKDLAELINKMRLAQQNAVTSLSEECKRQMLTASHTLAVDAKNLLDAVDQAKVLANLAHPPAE
PostGolgi ctrl: inhibits growth of the yeast control strain; efflux-deficient yeast background strain, growth absorbance A615, 16 h; inhibition, % at 10 µM; 98,000 compounds, 5% hits; AID 738
Ecoli tolC: blocks growth of E. coli BW25113 tolC mutant | OD615 | growth inhibition, % at 10 µM (by protocol) | 65,000 compounds, 2.2% hits | AID 573;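 active means growth inhibition at or above a cutoff equal to the mean over every tested compound plus 3 SD, cut at about 60% in these data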;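 further: growth measured after 20 h incubation at 37 °C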
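Material: E. coli BW25113 ΔtolC::kan, tolC deletion mutant strain. Measure: percent growth inhibition. Schedule: 37 °C, 20 h exposure. Doses: single-point testing at 10 µM. Signal: A615 absorbance measurement. Buffer or medium: kanamycin-containing LB broth (50 µg/mL).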
The depositor's hits bear a star; . = no result given. In the library only some 6.5% were active in any assay of this set; here they are far more common. Unless noted, no stated cut-off is given here; in the data, active means inhibition above about 30%; inactive means the rest.

SMILES	PostGolgi yeast	Candida biofilm	E coli WT exp	Pyk2 oligo antag	PostGolgi ctrl	Ecoli tolC
Cc1onc(-c2c(F)cccc2Cl)c1C(=O)OCC(=O)NC(c1ccccc1)c1ccccc1	-7.4	.	-13.0	-0.86	9.3	.
Cc1nn(-c2ccccc2)c(C)c1/C=N/NC(=O)c1cc(-c2ccc(Br)s2)[nH]n1	6.1	.	6.0	0.06	64.4*	.
COc1ccc(NC(=O)c2cc(C)on2)cc1OC	12.2	1.2	3.0	-0.66	5.9	-10.3
CC(C)c1ccc(N=c2c([N+](=O)[O-])nn(-c3ccc4c(c3)OCCO4)n2O)cc1	-1.4	.	1.0	-3.98*	-0.7	.
Cc1cccc(-n2c(C)cc(/C=N/NC(=O)c3ccc(CN4CCOCC4)cc3)c2C)c1	-9.5	.	-13.0	-0.54	5.7	.
CCOC(=O)NCC(C#CCN(CC)CC)N(CC)CC (stereo not drawn)	-1.1	6.6	4.0	-0.71	42.4*	-6.9
CSc1ncc(Cl)c(C(=O)Nc2nnc(SC)s2)n1	-8.1	-1.9	-9.0	-1.15	28.8	11.7
CCC(=O)NC(=S)NNC(=O)c1ccc(OC)cc1	3.8	.	75.0*	2.2	14.2	.
CCN=C1SC(C(=O)Nc2ccccc2)CC(=O)N1CC (stereo not drawn)	3.0	0.4	4.0	0.5	8.1	.
Cn1c(SCc2ccon2)nc2ccccc2c1=O	21.8	1.7	-2.0	-0.62	0.8	10.8
CCCCS(=O)(=O)C(=C1Nc2ccccc2N1)S(=O)(=O)CCCC	12.2	8.7	-3.0	0.26	30.0*	-19.5
O=C(CC1CCS(=O)(=O)C1)Nc1ccc[nH]c1=O (stereo not drawn)	1.9	2.5	-1.0	1.3	2.2	-21.4
COc1cccc(/C(C#N)=C/c2c(-c3ccc(Cl)cc3)nc3c(C)cccn23)c1	6.9	.	-13.0	-1.43	49.3*	.
c1ccc(-c2csc(N3CCN(c4ccccn4)CC3)n2)cc1	-3.2	-1.9	-16.0	-0.39	40.6*	88.1*
O=C(c1cccc(F)c1)N1CCN(c2cc(N3CCCCC3)c(F)cc2[N+](=O)[O-])CC1	-11.7	.	-17.0	1.38	52.2*	.
COc1cccc(-c2nc(N3CCC(C)CC3)c3ccccc3n2)c1O	0.3	.	-8.0	-0.41	72.1*	13.3
COc1ccc(/C=N/NC(=O)c2cccc([N+](=O)[O-])c2)cc1OC(=O)c1ccccc1	-13.0	.	-18.0	0.14	32.5*	.
Cc1nn(-c2ccccc2)c(C)c1/C=N/NC(=O)c1cc(C23CC4CC(CC(C4)C2)C3)[nH]n1	-2.3	.	-8.0	0.46	60.2*	.
CCN1CC2=C(OC(N)=C(C#N)C2c2cccs2)/C(=C\c2cccs2)C1 (stereo not drawn)	0.9	-3.4	-3.0	-0.3	8.1	.
Cc1nn(-c2nc3ccccc3[nH]2)c(N)c1-c1ccccc1	.	7.3	.	-2.21	.	75.8*
Cc1ccc(-n2c(Cc3cccn3C)nnc2SCC(=O)NCc2ccc3c(c2)OCO3)cc1	6.7	0.1	2.0	-0.38	32.5*	29.8
CC1CCCCN1S(=O)(=O)c1ccccc1[N+](=O)[O-] (stereo not drawn)	.	.	.	0.11	.	.
O=C(CSc1nn(-c2ccccc2)c(=S)s1)Nn1cnnc1	-6.9	11.8	3.0	1.23	34.7*	-1.0
O=C(Nc1ccc(F)cc1)N(CCCN1CCOCC1)Cc1cc2cc3c(cc2[nH]c1=O)OCCO3	1.8	10.3	-1.0	0.52	39.5*	8.2
COCCNC(=O)CSCc1nc(-c2ccc(SC)cc2)oc1C	-8.0	.	-6.0	2.58	4.8	1.3
SMILES	PostGolgi yeast	Candida biofilm	E coli WT exp	Pyk2 oligo antag	PostGolgi ctrl	Ecoli tolC
O=C1C(Cl)=C(N2CCOCC2)C(=O)N1c1ccccc1Cl	-5.3	4.9	2.0	0.53	13.0	-7.7
NC(=O)c1ccsc1NC(=O)c1nc(-c2ccccc2)n(-c2ccccc2)n1	72.6*	.	-6.0	-4.36*	10.8	13.6
CCOc1cc(C)c(S(=O)(=O)Nc2ccc(F)cc2)cc1C	-4.2	-6.0	12.0	0.07	51.8*	.
O=C(COc1ccc(Cl)cc1Cl)NCCCN1CCOCC1	64.9*	-1.3	0.0	-0.61	18.1	-9.6
CCOc1ccc2[nH]c(=O)c(CN(CCOC)C(=O)N3CCOCC3)cc2c1	11.5	-2.1	4.0	0.97	5.2	-10.0
CC(C)(C)c1ccc(C(=O)CCCSC2=C(C#N)C(c3ccco3)C3=C(CCCC3=O)N2)cc1 (stereo not drawn)	2.0	5.2	-22.0	0.98	-6.7	79.6*
O=S(=O)(c1cccc(-c2nc3ccccc3s2)c1)N1CCOCC1	2.1	0.8	-5.0	-1.62	30.4*	.
N#Cc1c(N2CCCCC2)nc(N)c2c(N)nc3c(c12)CC(c1ccccc1)O3 (stereo not drawn)	0.2	0.4	-10.0	-1.81	53.1*	.
Cc1ccc(C)c(OCCCCn2cnc3ccccc3c2=O)c1	-0.7	.	8.0	0.52	5.0	.
CN1/C(=C/C(=O)c2cccs2)Sc2ccccc21	0.0	0.1	-9.0	-0.29	11.4	.
O=C(OCn1nnc2ccccc2c1=O)c1cc2ccccc2o1	.	5.2	.	.	.	6.7
Cc1ccc(C(C)(C)C)c(OCCN2CCCC2)c1	.	.	.	0.22	.	.
Cc1sc2nc(SCc3nc(-c4ccccc4)no3)n(-c3ccccc3)c(=O)c2c1C	.	.	.	0.13	.	.
CC(C)(C)C(=O)/C=C(\N)c1ccccn1	7.0	4.3	-3.0	-0.42	4.4	-13.5
CC(C)OC(=O)c1cccnc1SCc1cc(=O)n2ccccc2n1	30.1*	6.3	2.0	-1.35	29.8	17.2
C=CCN1C(=O)CC(C(=O)NC)SC1=Nc1ccc(C(=O)OCC)cc1 (stereo not drawn)	-0.5	-1.4	1.0	0.04	7.1	15.9
O=C(Nc1nccs1)c1csc2c1CCCC2	.	7.6	.	-1.87	.	.
COc1ccc(S(=O)(=O)Nc2ccc(C(F)(F)F)cc2)cc1OC	2.5	7.2	0.0	-3.38*	10.9	31.1
OC1(c2cccc(C(F)(F)F)c2)CCN(c2ncnc3c2[nH]c2ccc(F)cc23)CC1	4.0	-0.2	-9.0	-1.86	32.8*	100.0*
C=CCNC(=O)C1CCN(c2c([N+](=O)[O-])cc(C(F)(F)F)cc2[N+](=O)[O-])CC1	14.1	.	-3.0	0.2	-3.1	.
Fc1cccc(-c2cc3nc4c(c(N5CCC6(CC5)OCCO6)n3n2)CCCC4)c1	9.5	5.0	-17.0	-1.57	81.1*	27.8
CCOc1cc(/C=C2/C(=N)N3OC(C)=CC3=NC2=O)ccc1OCCOc1ccccc1	-5.5	2.7	-4.0	1.48	4.2	.
COCCn1nnnc1C(c1ccc(OC)cc1OC)N1CCN(c2ccccc2F)CC1 (stereo not drawn)	-3.0	7.5	1.0	-4.4*	5.9	4.5
COc1cccc(Oc2cncnc2-c2ccc(OC)cc2O)c1	83.8*	4.4	-4.0	-1.79	56.5*	53.5
CCN1CCN(c2cc(C(C)(C)C)nc3c(-c4ccccc4)c(C)nn23)CC1	20.6	5.4	10.0	-0.23	76.4*	.
O=C(CN1CCOCC1)Nc1nc(-c2ccc3c(c2)CCN3S(=O)(=O)c2ccccc2)cs1	4.9	-3.9	-10.0	-3.04*	10.6	8.2
COc1ccc(Cn2nnnc2C(c2ccccc2)N2CCN(C3CCCC3)CC2)cc1 (stereo not drawn)	-6.3	0.7	-5.0	0.16	2.5	-2.2
COc1ccc(S(=O)(=O)Nc2ccccc2OC)cc1C	-1.1	1.6	-3.0	-0.19	9.4	6.4

Source: PubChem (several laboratories)
